# Rows were chosen to be rich in hits. Some 2.2% of all compounds tested hit in one or more screens of this group.
# GalR3 antag – blocks the human galanin receptor 3; inhibition, % at 3 µM; HEK293 GalR3-CNG cAMP membrane potential fluorescence; galR3 body fused to GalR1 C-terminus; AID 651719; O60755; actives 0.44% (n = 360,000);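 active = inhibition above the screen-wide average plus 3 SD, cut at about 13% in these data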;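 also: forskolin and galanin both at EC90 stimulate the cells; cAMP rise reported by CNG channel membrane potential dye signal; 0% = forskolin plus galanin with DMSO and 100% = forskolin alone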
# Target sequence (O60755 1-299 limits assumed): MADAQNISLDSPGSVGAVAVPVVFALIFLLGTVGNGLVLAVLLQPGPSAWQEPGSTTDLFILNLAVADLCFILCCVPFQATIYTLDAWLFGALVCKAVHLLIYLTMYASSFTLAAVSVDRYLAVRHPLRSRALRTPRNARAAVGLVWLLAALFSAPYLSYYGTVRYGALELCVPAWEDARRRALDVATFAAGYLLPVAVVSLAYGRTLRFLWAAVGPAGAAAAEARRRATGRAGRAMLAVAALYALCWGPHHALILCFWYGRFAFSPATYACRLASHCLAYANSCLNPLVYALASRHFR
# V-ATPase pHluor – yeast V-ATPase proton transport regulation by pHLuorin | actives 0.37% (n = 350,000) | S. cerevisiae, pHLuorin cytosolic pH fluorescence | response, % at 10 µM; in the data active = response mostly above about 7.3%, no sharp cut-off; inactive = mostly below about 5.4%; also: actives read high
# NR2E3 ag-1 – agonists of human nuclear receptor NR2E3; inhibition of corepressor binding, % at 4.78 µM; AID 2300; Q9Y5X4; GST-NR2E3/biotin-RetCOR TR-FRET, 1536-well; actives 0.12% (n = 320,000);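 active = percent inhibition above the cutoff of mean plus 3 SD of all tested compounds, set per screening campaign, cut at about 20% in these data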;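 also: 0% = DMSO wells and 100% = biotin wells as full block of FRET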
# Target sequence (Q9Y5X4 whole entry, looked up): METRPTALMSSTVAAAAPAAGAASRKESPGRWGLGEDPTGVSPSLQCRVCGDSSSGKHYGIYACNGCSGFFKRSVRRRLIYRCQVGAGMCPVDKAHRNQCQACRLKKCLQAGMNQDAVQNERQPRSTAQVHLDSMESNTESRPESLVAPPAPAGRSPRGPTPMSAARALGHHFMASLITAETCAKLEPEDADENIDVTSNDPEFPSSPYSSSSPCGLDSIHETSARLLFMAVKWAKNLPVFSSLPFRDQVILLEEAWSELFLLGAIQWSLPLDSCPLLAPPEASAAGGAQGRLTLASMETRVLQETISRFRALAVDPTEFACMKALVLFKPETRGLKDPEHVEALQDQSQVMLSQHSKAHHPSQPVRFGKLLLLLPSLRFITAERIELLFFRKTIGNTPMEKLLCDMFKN
#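 Material: NR2E3–RetCOR corepressor complex / Amount: 1.35 nM GST-NR2E3 / Medium: Tris pH 7.5 / Compound: single nominal compound dose of 4.8 µM / Incubation: 5 h at 4 °C / Technique: TR-FRET, Eu(K)-anti-GST donor, streptavidin-D2 acceptor, ex 340, em 617/671 nm / Read-out basis: percent loss of FRET ratio relative to control wells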
# NR2E3 ag-2 – activates human NR2E3 receptor; CHO-S Gal4-NCOR/VP16-NR2E3 two-hybrid, luciferase; inhibition of corepressor binding, % at 3.98 µM; actives 0.35% (n = 360,000); AID 602229;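 active = inhibition above the mean of all tested compounds plus 3 SD, cut at about 70% in these data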;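 also: 0% = DMSO with NR2E3 transfected cells and 100% = cells lacking NR2E3 construct; higher means lower luciferase signal from less NR2E3 corepressor binding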
# GAA850 FXN act – frataxin GAA850 promoter activation; HEK293 lucGAA850 FXN promoter luciferase reporter, 24 h; percent of 10 µM SAHA response; activation, % at 6 µM; actives 0.56% (n = 360,000);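 active = activation above the average of all compounds screened plus 3 SD, cutoff fixed separately per campaign, cut at about 7.5% in these data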;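 also: 0% = DMSO wells and 100% = 10 µM SAHA wells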
# Env fusion inh – blocks HIV Env-driven cell-cell fusion | HeLa-JRFL Env/CEM21 cell fusion, luciferase | inhibition, % at 12.3 µM | actives 1.1% (n = 360,000) | AID 651610;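 active = mean replicate inhibition score of at least 50 and every replicate individually at or above 50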;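 also: 0% = plate neutral controls and 100% = maraviroc near 300 nM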
# An asterisk follows results filed as active; / = no result given; [ ] = another dose, or the depositor's remark.
SMILES,GalR3 antag,V-ATPase pHluor,NR2E3 ag-1,NR2E3 ag-2,GAA850 FXN act,Env fusion inh
O=C(c1oc2ccccc2c1CSCc1ccccc1)N1CCN(c2ncccn2)CC1,-2.8,-2.1,-0.5,-22.6,-0.3,55.6*
C[C@@H](NC(=O)C[C@H]1C[C@H]2c3cc(NC(=O)CN(C)C)ccc3O[C@H]2[C@@H](CO)O1)c1ccccc1,/,/,/,/,/,-5.9[16.7 µM]
COc1ccc(S(=O)(=O)Nc2ccc3c(c2)CC(=O)N([C@@H](C)CO)C[C@@H](C)[C@H](CN(C)Cc2ccc(C(F)(F)F)cc2)O3)cc1,/,/,/,/,/,72.7*[16.7 µM]
O=C(c1nnsc1S(=O)(=O)c1ccc(Cl)cc1)N1CCOCC1,21.8*,1.5,/,-9.6,-12.9,26.5
O=C(NCc1ccccc1)[C@@H]1CCCN1C(=O)[C@@H]1CCCN1C(=O)c1cccc2ccccc12,-1.0,/,/,22.1,/,74.7*
COc1ccccc1NC(=O)Nc1nc(C(N)Cc2ccc(Cl)cc2)cs1 (stereo not drawn),-3.5,/,/,4.6,2.3,64.1*
CNC(=O)C[C@H]1CC[C@@H]2[C@H](COc3ccc(NC(=O)Nc4ccccc4)cc3C(=O)N2C)O1,/,/,/,/,/,0.4[16.7 µM]
COC(=O)C1=C(C)N(Cc2cccc(C(F)(F)F)c2)C(=NCc2ccc3c(c2)OCO3)NC1c1ccc(Cl)cc1 (stereo not drawn),-5.4,/,/,/,/,63.5*
Cc1cc(C)c(OCCOCCN2CCCC2)c(C)c1,-7.0,-3.0,-2.9,11.5,2.4,2.1
C[C@@H]1CCCCO[C@H](CN(C)C(=O)Cc2ccccc2)[C@@H](C)CN([C@@H](C)CO)C(=O)c2cc(NC(=O)Nc3ccccc3)ccc2O1,/,/,/,/,/,-52.2[16.7 µM]
CC(C)NC(=O)N(C)C[C@H]1OCCCC[C@H](C)Oc2ccc(N(C)C)cc2C(=O)N([C@H](C)CO)C[C@H]1C,/,/,/,/,/,2.6[16.7 µM]
CCCNC(=O)N1CC2(CCN(C(=O)c3cccnc3)CC2)c2c([nH]c3cc(OC)ccc23)[C@@H]1CO,/,/,/,/,/,6.0[16.7 µM]
CCOc1ccc(CCN2C(=S)N([C@@H](Cc3ccccc3)CN3CCC[C@@H]3CN3C(=S)NC[C@@H]3Cc3ccc(O)cc3)C[C@@H]2CC(C)C)cc1,-3.0,/,/,6.1,/,63.9*
C[C@@H]1CN([C@@H](C)CO)C(=O)Cc2cc(NC(=O)c3ccncc3)ccc2O[C@H]1CN(C)Cc1ccc(Cl)c(Cl)c1,/,/,/,/,/,72.7*[16.7 µM]
Cc1cccc(C(=O)Nc2ccnc(-c3cccnc3)n2)c1,-4.0,-4.1,-0.5,-6.5,1.6,19.2
CCCCCCCOC(=O)C[N+](C)(C)CCOC1CC2CCC1(C)C2(C)C (stereo not drawn),-2.8,-0.9,/,9.0,3.5,75.1*
Cc1cccc(C)c1-n1nnnc1C(c1ccnc2ccccc12)N(Cc1ccccc1)Cc1ccccc1 (stereo not drawn),-6.7,/,/,-15.3,/,90.1*
O=C(COC(=O)c1ccc(Br)cc1)NC1CCCC1,-7.9,1.2,1.5,-0.5,-2.1,-3.4
CC(CCc1ccco1)NC(=O)CCc1nnc2ccc(NCc3ccccc3Cl)nn12 (stereo not drawn),-10.4,4.6,-0.1,-17.5,-1.5,77.0*
COc1cccc(NC(=O)CN(C)C(=O)c2cccc(S(=O)(=O)N3CCN(c4ccccc4)CC3)c2)c1,-3.0,-0.5,0.6,43.1,-2.5,-0.4
O=Cc1ccccc1OCCCOc1cccc2cccnc12,-1.6,-4.9,1.0,-33.8,-2.7,-28.6
CCNS(=O)(=O)c1ccc(CCC(=O)Nc2cc(Cl)ccc2Oc2ccccc2)cc1,-1.6,-2.3,-0.7,25.1,-0.6,107.3*
Cc1cc(C)n(-c2nc(Nc3ccccc3)nc(-n3nc(C)cc3C)n2)n1,-2.0,-1.5,4.5,-1.1,-0.8,/
C[C@H](CO)N1C[C@H](C)[C@H](CN(C)S(=O)(=O)c2ccccc2)Oc2ncc(C#CC(C)(C)O)cc2C1=O,/,/,/,/,/,-10.2[16.7 µM]
COc1ccc(C(=O)C2CCCN(Cc3cnc(N4CCOCC4)s3)C2)cc1F (stereo not drawn),-4.5,0.8,2.1,-32.1,-2.6,-12.4
SMILES,GalR3 antag,V-ATPase pHluor,NR2E3 ag-1,NR2E3 ag-2,GAA850 FXN act,Env fusion inh
COc1ccc(/C=C/C(=O)NC(=S)NNC(=O)c2c(-c3ccccc3)noc2C)cc1,2.2,-0.7,0.6,-47.7,1.8,90.6*
O=C(CSc1nc2sc3c(c2c(=O)n1-c1ccccc1)CCCC3)NCc1ccco1,-1.9,2.8,2.6,47.0,-6.0,66.3*
O=C(NCc1cccnc1)c1c[nH]c2cc3c(cc2c1=O)OCCO3,-6.0,3.9,1.9,-24.3,-2.5,74.6*
COc1ccc(COC(=O)NC2CCN(S(=O)(=O)c3ccc(OC)cc3)CC2)cc1,-0.9,-1.1,2.5,11.4,-1.5,56.3*
CSc1nsc2nc(=O)c(/C=C3\C=Nc4ccccc43)c(N)n12,-1.9,4.0,1.6,-78.1,0.6,-30.2
CC1=Nn2c(nnc2-c2ccccc2F)SC1,-0.6,15.4*,3.0,25.5,1.7,-67.2
CC(C)(C)C1CCC2(CC1)C(C#N)=C(SCC(=O)Nc1ccccc1)NC(=O)C2C#N (stereo not drawn),-4.3,0.3,-5.0,100.4*,0.9,/
C[C@H](CO)N1C[C@H](C)[C@@H](CN(C)S(=O)(=O)c2ccccc2)Oc2ccc(NS(=O)(=O)c3ccccc3)cc2CC1=O,/,/,/,/,/,-6.3[16.7 µM]
COc1ccc(NC(=O)Nc2ccc3c(c2)C(=O)N([C@@H](C)CO)C[C@H](C)[C@H](CN(C)Cc2ccncc2)OCCCC[C@H](C)O3)cc1,/,/,/,/,/,88.4*[16.7 µM]
Cc1nc(NCCN2CCOCC2)c2oc3ccccc3c2n1,-1.1,4.0,-0.9,-12.4,-2.6,/
C=CCn1c(C)nnc1SCC(=O)NC1CC1,-3.4,-3.5,3.4,-18.1,-0.1,61.8*
COc1ccc(-c2csc(Nc3ccc(Oc4ccccc4)cc3)n2)cc1,-2.9,/,/,1.9,/,77.2*
Cc1ccc(-n2c(C)nc3ccsc3c2=O)cc1,-5.2,-1.6,1.4,17.1,1.5,25.1
O=C(NCc1ccccc1)c1onc(CSc2ccc(F)cc2)c1C(=O)NCc1ccccc1,-4.6,0.7,-0.2,-13.2,-0.3,-4.4
CNC(=O)C[C@H]1CC[C@H]2[C@@H](COc3ccc(NC(=O)c4cc(C)on4)cc3C(=O)N2C)O1,/,/,/,/,/,-12.9[16.7 µM]
Cc1ccc(S(=O)(=O)Nc2ccc3c(c2)C(=O)N([C@@H](C)CO)C[C@H](C)[C@H](CN(C)C(=O)CCC(F)(F)F)OCCCC[C@H](C)O3)cc1,/,/,/,/,/,-32.8[16.7 µM]
CN(C(=O)c1cccc(NC(=O)Cc2cccc(NC(=O)C3CCCN(C(=O)C4CCC4)C3)c2)c1)C1CCC1 (stereo not drawn),5.2,0.6,/,-30.9,-2.4,85.3*
O=C(c1ccc2c(c1)CCN2S(=O)(=O)c1ccccc1)N1CCN(c2ccc(F)cc2)CC1,-2.6,14.3*,-1.0,23.4,1.6,4.8
C[C@@H]1CCCCO[C@H](CN(C)C(=O)C2CCCCC2)[C@@H](C)CN([C@@H](C)CO)C(=O)c2cc(N(C)C)ccc2O1,/,/,/,/,/,6.3[16.7 µM]

# Screening results from PubChem.
